Test results published in ChEMBL document CHEMBL1255422, “Novel FKS mutations associated with echinocandin resistance in Candida species” (Antimicrob Agents Chemother, 2010).
In brackets after ≈: the same amount, converted by molar mass. Numbered stars: 1 amine (or outer) side, 2 acyl side, 3 side chain; on linkers, the order of the positions; unused ones are H or OH. Bridge positions count the residues as written; N and C are the ends. Square brackets hold non-standard residues; d marks the D form. Peptide text beside a SMILES is read from it. * marks the point of attachment. hTyr(3S-OH,4S-OH,3'-OSO3H) = N[C@H](C(=O)O)[C@H](O)[C@@H](O)c1ccc(O)c(OS(=O)(=O)O)c1; pTerphenylCO(4''-OnC5H11) = CCCCCOc1ccc(-c2ccc(-c3ccc(C(=O)*)cc3)cc2)cc1; Orn(4R-OH,5R-OH) = O=C([C@H](C[C@@H](O)[C@@H](O)N[*:3])N[*:1])[*:2]; hTyr(3S-OH,4S-OH) = N[C@H](C(=O)O)[C@H](O)[C@@H](O)c1ccc(O)cc1; Pro(3S-OH,4S-Me) = C[C@H]1CN[C@H](C(=O)O)[C@H]1O; X1 = CCCCCOc1ccc(-c2cc(-c3ccc(C(=O)*)cc3)no2)cc1; Gln(3R-OH) = NC(=O)C[C@@H](O)[C@H](N)C(=O)O; Hyp = O=C(O)[C@@H]1C[C@@H](O)CN1

What was measured:
[1] = Inhibition of Candida glabrata CG-C3 FKS
Candida tropicalis [2] = assay: Antifungal activity against wild type Candida tropicalis ATCC 750; assay type: functional
Outline: (§1)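 Whole-cell MIC testing of clinical isolates alongside reference strains. Each MIC is the geometric mean of three repetitions.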

[3] = Inhibition of Candida albicans ATCC 90028 wild type FKS
Outline: (§2)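 1,3-β-d-glucan synthase complexes were isolated from each strain and titrated against echinocandin to generate inhibition curves. IC50 was taken from the inhibition kinetics and given as the arithmetic mean of three repetitions.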

Nakaseomyces glabratus [4] = assay: Antifungal activity against wild type Candida glabrata ATCC 90030; assay type: functional
Outline: (§3)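 MIC by broth dilution. The reported value is the geometric mean of three repetitions. Clinical isolates were tested alongside reference strains C. glabrata ATCC 90030, C. tropicalis ATCC 750, C. albicans ATCC 90028, 205 and 177.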

[5] = Inhibition of Candida glabrata CG-C2 FKS
Nakaseomyces glabratus [6] = assay: Antifungal activity against Candida glabrata CG-C2 harboring FKS1 T1885C mutant gene; assay type: functional
Outline: as §1

[7] = Inhibition of Candida albicans 205 FKS1 T1933C mutant
Outline: as §2

Candida albicans [8] = assay: Antifungal activity against Candida albicans 177 harboring FKS1 T1922C mutant gene; assay type: functional
Outline: as §1

Candida tropicalis [9] = assay: Antifungal activity against Candida tropicalis CT-C1 harboring FKS1 T227C mutant gene; assay type: functional
Outline: as §1

Candida albicans [10] = assay: Antifungal activity against Candida albicans 205 harboring FKS1 T1933C mutant gene; assay type: functional
Outline: as §1

[11] = Inhibition of Candida glabrata CG-C2 FKS1 T1885C mutant; design: species or system Nakaseomyces glabratus
Outline: as §2

[12] = Inhibition of Candida albicans 177 FKS1 T1922C mutant
Outline: as §2

[13] = Inhibition of Candida tropicalis ATCC 750 wild type FKS
Outline: as §2

Candida albicans [14] = assay: Antifungal activity against wild type Candida albicans ATCC 90028; assay type: functional
Outline: as §1

[15] = Inhibition of Candida tropicalis CT-C1 FKS1 T227C mutant
Outline: as §2

[16] = Inhibition of Candida glabrata CG-C3 FKS2 T1987C mutant; design: species or system Nakaseomyces glabratus
Outline: as §2

Nakaseomyces glabratus [17] = assay: Antifungal activity against Candida glabrata CG-C3 harboring FKS2 T1987C mutant gene; assay type: functional
Outline: as §1

Candida tropicalis [18] = assay: Antifungal activity against Candida tropicalis clinical isolate assessed as percent isolates by broth dilution assay
Nakaseomyces glabratus [19] = assay: Antifungal activity against Candida glabrata clinical isolate by broth dilution assay; assay type: functional
Outline: as §3

Nakaseomyces glabratus [20] = assay: Antifungal activity against Candida glabrata clinical isolate assessed as percent isolates by broth dilution assay
[21] = Inhibition of Candida glabrata ATCC 90030 wild type FKS; design: species or system Nakaseomyces glabratus
Outline: as §2

Candida tropicalis [22] = assay: Antifungal activity against Candida tropicalis clinical isolate by broth dilution assay; assay type: functional
Outline: as §3

[23] = Inhibition of Candida tropicalis CT-C1 FKS

Structure (SMILES) | MIC (Candida tropicalis [2]) | IC50 [3] | MIC (Nakaseomyces glabratus [4]) | MIC (Nakaseomyces glabratus [6]) | IC50 [7] | MIC (Candida albicans [8]) | MIC (Candida tropicalis [9]) | MIC (Candida albicans [10]) | IC50 [11] | IC50 [12] | IC50 [13] | MIC (Candida albicans [14]) | IC50 [15] | IC50 [16] | MIC (Nakaseomyces glabratus [17]) | IC50 [21] | other results
CCCCCOc1ccc(-c2ccc(-c3ccc(C(=O)N[C@H]4C[C@@H](O)[C@@H](O)NC(=O)[C@@H]5[C@@H](O)[C@@H](C)CN5C(=O)[C@H]([C@@H](C)O)NC(=O)[C@H]([C@H](O)[C@@H](O)c5ccc(O)cc5)NC(=O)[C@@H]5C[C@@H](O)CN5C(=O)[C@H]([C@@H](C)O)NC4=O)cc3)cc2)cc1 [ANIDULAFUNGIN] ({pTerphenylCO(4''-OnC5H11)}-[Orn(4R-OH,5R-OH)]T[Hyp][hTyr(3S-OH,4S-OH)]T[Pro(3S-OH,4S-Me)]; lactam 1-C) | 0.06 µg/mL (≈ 0.0526 µM) | 0.0005 µg/mL (≈ 0.000438 µM) | < 0.03 µg/mL | 4 µg/mL (≈ 3.51 µM) | 0.2454 µg/mL (≈ 0.215 µM) | 0.83 µg/mL (≈ 0.728 µM) | 1 µg/mL (≈ 0.877 µM) | 1.33 µg/mL (≈ 1.17 µM) | 12.778 µg/mL (≈ 11.2 µM) | 1.091 µg/mL (≈ 0.957 µM) | 0.00233 µg/mL (≈ 0.00204 µM) | 0.03 µg/mL (≈ 0.0263 µM) | 0.06128 µg/mL (≈ 0.0537 µM) | 16.882 µg/mL (≈ 14.8 µM) | 8 µg/mL (≈ 7.02 µM) |  | IC50 [1]: 13.29 µg/mL (≈ 11.7 µM); IC50 [5]: 14.26 µg/mL (≈ 12.5 µM)
CC[C@H](C)C[C@H](C)CCCCCCCCC(=O)N[C@H]1C[C@@H](O)[C@@H](NCCN)NC(=O)[C@@H]2[C@@H](O)CCN2C(=O)[C@H]([C@H](O)CCN)NC(=O)[C@H]([C@H](O)[C@@H](O)c2ccc(O)cc2)NC(=O)[C@@H]2C[C@@H](O)CN2C(=O)[C@H]([C@@H](C)O)NC1=O [CASPOFUNGIN] | 0.25 µg/mL (≈ 0.229 µM) | 0.0005 µg/mL (≈ 0.000457 µM) | 0.03 µg/mL (≈ 0.0274 µM) | 8 µg/mL (≈ 7.32 µM) | 0.2454 µg/mL (≈ 0.224 µM) | 4 µg/mL (≈ 3.66 µM) | 4 µg/mL (≈ 3.66 µM) | 8 µg/mL (≈ 7.32 µM) | 12.778 µg/mL (≈ 11.7 µM) | 1.091 µg/mL (≈ 0.998 µM) | 0.00233 µg/mL (≈ 0.00213 µM) | 0.12 µg/mL (≈ 0.11 µM) | 0.06128 µg/mL (≈ 0.056 µM) | 16.882 µg/mL (≈ 15.4 µM) | > 16 µg/mL | 0.00192 µg/mL (≈ 0.00176 µM) | Activity (Candida tropicalis [18]): 5.8%; MIC (Nakaseomyces glabratus [19]): ≥ 2 µg/mL; Activity (Nakaseomyces glabratus [20]): 2.2%; MIC (Candida tropicalis [22]): ≥ 2 µg/mL
CCCCCOc1ccc(-c2cc(-c3ccc(C(=O)N[C@H]4C[C@@H](O)[C@@H](O)NC(=O)[C@@H]5[C@@H](O)[C@@H](C)CN5C(=O)[C@H]([C@H](O)CC(N)=O)NC(=O)[C@H]([C@H](O)[C@@H](O)c5ccc(O)c(OS(=O)(=O)O)c5)NC(=O)[C@@H]5C[C@@H](O)CN5C(=O)[C@H]([C@@H](C)O)NC4=O)cc3)no2)cc1 [MICAFUNGIN] (X1-[Orn(4R-OH,5R-OH)]T[Hyp][hTyr(3S-OH,4S-OH,3'-OSO3H)][Gln(3R-OH)][Pro(3S-OH,4S-Me)]; lactam 1-C) | 0.06 µg/mL (≈ 0.0472 µM) | 0.0188 µg/mL (≈ 0.0148 µM) | 0.03 µg/mL (≈ 0.0236 µM) | 2 µg/mL (≈ 1.57 µM) | 1.088 µg/mL (≈ 0.856 µM) | 1 µg/mL (≈ 0.787 µM) | 1 µg/mL (≈ 0.787 µM) | 4 µg/mL (≈ 3.15 µM) | 15.144 µg/mL (≈ 11.9 µM) | 1.435 µg/mL (≈ 1.13 µM) | 0.007545 µg/mL (≈ 0.00594 µM) | 0.03 µg/mL (≈ 0.0236 µM) | 0.4059 µg/mL (≈ 0.32 µM) | 11.422 µg/mL (≈ 8.99 µM) | > 16 µg/mL | 0.00071 µg/mL (≈ 0.000559 µM) | IC50 [23]: 0.4014 µg/mL (≈ 0.316 µM)
